Active and inactive are the calls of the source. The calls are words filed in the database; no cut-off is given here.
Tests used:
Rattus norvegicus [1] = species on record: Rattus norvegicus; experiment: Displacement of [3H]-Epibatidine from rat nACHR fore-brain by liquid scintillation counting analysis
[2] = target: T1, Neuronal acetylcholine receptor; alpha3/beta4 (Rattus norvegicus, UniProt P04757+P12392); experiment: Displacement of [3H]-Epibatidine from rat alpha3beta4 nACHR expressed in HEK293 cell membranes by liquid scintillation counting analysis; set-up: species or system Membrane
T1 sequence (P04757 whole entry): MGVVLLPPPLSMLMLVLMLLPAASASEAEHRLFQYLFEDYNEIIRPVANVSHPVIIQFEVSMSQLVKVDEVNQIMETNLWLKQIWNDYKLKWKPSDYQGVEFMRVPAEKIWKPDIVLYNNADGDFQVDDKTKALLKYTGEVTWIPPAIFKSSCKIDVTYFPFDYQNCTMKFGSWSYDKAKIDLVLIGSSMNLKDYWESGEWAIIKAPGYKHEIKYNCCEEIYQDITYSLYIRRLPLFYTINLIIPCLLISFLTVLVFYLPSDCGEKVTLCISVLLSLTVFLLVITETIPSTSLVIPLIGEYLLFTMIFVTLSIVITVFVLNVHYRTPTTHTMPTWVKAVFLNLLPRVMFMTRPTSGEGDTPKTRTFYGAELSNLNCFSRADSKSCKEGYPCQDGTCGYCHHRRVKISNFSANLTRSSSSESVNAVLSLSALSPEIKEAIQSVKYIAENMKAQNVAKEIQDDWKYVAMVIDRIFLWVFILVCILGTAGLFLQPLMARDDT
T1 sequence (P12392 whole entry): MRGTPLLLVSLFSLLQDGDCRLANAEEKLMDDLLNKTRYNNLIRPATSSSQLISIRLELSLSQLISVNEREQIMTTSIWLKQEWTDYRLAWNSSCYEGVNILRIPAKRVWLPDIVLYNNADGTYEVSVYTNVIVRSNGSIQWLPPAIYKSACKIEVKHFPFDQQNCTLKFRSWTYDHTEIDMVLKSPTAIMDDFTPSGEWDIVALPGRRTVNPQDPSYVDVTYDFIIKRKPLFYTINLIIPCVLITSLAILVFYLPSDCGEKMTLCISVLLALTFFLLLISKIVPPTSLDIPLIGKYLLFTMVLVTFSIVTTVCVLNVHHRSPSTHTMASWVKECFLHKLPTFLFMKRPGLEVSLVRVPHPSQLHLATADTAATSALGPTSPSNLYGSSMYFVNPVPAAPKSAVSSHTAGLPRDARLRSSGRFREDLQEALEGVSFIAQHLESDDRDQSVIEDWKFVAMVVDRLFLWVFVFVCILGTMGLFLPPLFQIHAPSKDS

[3] = target: T1, Neuronal acetylcholine receptor; alpha3/beta4; experiment: Agonist activity at rat alpha3beta4 nACHR expressed in HEK293 cells assessed as […] by liquid scintillation counting analysis; format: cell-based
[4] = target: T2, Neuronal acetylcholine receptor; alpha4/beta2 (Homo sapiens, UniProt P17787+P43681); experiment: Agonist activity at human alpha4beta2 nACHR expressed in HEK293 cells assessed as […] by liquid scintillation counting analysis; format: cell-based
T2 sequence (P17787 whole entry): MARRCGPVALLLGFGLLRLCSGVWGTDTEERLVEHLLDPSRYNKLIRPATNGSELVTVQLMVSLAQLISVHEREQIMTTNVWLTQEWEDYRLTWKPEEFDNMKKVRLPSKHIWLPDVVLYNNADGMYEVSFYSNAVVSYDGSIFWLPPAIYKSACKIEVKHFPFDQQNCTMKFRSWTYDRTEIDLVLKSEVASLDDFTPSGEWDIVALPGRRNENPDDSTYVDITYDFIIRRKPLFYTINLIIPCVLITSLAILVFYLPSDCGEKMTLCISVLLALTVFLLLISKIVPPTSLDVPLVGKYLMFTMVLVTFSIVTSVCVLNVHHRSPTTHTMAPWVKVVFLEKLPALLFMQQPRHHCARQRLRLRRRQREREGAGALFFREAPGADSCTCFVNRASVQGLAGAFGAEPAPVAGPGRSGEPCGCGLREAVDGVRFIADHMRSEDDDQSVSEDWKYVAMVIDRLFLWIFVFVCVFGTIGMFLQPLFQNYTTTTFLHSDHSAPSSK
T2 sequence (P43681 whole entry): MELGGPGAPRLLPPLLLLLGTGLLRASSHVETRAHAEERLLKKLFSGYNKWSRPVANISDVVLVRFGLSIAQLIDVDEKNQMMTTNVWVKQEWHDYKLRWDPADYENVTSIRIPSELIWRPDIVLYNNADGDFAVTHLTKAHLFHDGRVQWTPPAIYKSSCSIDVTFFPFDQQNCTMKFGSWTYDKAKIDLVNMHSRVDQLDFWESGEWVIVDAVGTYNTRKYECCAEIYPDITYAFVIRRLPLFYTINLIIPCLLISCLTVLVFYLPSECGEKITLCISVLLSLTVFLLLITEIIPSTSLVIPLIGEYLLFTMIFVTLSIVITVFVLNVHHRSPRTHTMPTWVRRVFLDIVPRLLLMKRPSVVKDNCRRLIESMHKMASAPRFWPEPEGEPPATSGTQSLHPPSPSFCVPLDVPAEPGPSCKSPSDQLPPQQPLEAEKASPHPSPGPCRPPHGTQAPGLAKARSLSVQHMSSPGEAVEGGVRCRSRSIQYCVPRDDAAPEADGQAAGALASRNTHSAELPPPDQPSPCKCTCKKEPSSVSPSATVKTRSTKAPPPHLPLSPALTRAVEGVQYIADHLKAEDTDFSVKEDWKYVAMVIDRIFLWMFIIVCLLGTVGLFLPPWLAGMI

Mustela putorius furo [5] = experiment: Toxicity in ferret assessed as induction of emetic episodes at 1 to 30 mg/kg, sc measured for 60 mins; format: organism-based; set-up: dose 1-30 mg/kg, route subcutaneous; conditions: in vivo, 1 h
In short: (§1)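 Male ferrets (0.9–1.5 kg), food withheld overnight, water ad libitum. After 30 min acclimation alone in an enclosure, single s.c. subscapular injection (1–30 mg/kg in 0.9% saline); emetic episodes and nausea-related stereotypical behaviours (gagging, licking, backward walking) scored by 60 min observation with video recording; n = 6.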

Rattus norvegicus [6] = experiment: Reduction of alcohol intake in sc dosed alcohol-preferring rat after 2 to 24 hrs relative to vehicle-treated control; format: functional, organism-based
In short: (§2)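 Adult male selectively bred alcohol-preferring (P) rats with two-bottle access (water, alcohol) in Richter tubes, 12:12 light–dark, 22 °C. After stable baseline, single s.c. injection of 0.33, 1 or 3 mg/kg or vehicle; alcohol and water intake (g/kg) read at 2, 4, 6 and 24 h. Crossover, random assignment, ≥3 days between injections, n = 18; mean ± SEM.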

Rattus norvegicus [7] = species on record: Rattus norvegicus; experiment: Selectivity ratio of Ki for rat alpha7 nACHR to rat alpha4beta2 nACHR
[8] = target: T2, Neuronal acetylcholine receptor; alpha4/beta2; experiment: Agonist activity at human alpha4beta2 nACHR expressed in HEK293 cells assessed as […] by liquid scintillation counting analysis relative to nicotine; format: cell-based
Rattus norvegicus [9] = experiment: Reduction of alcohol intake in alcohol-preferring rat at 1 mg/kg, sc after 24 hrs; format: functional, organism-based; set-up: dose 1 mg/kg; in short: as §2
Rattus norvegicus [10] = experiment: Reduction of alcohol intake in alcohol-preferring rat at 3 mg/kg, sc after 6 to 24 hrs; format: functional, organism-based; set-up: dose 3 mg/kg; in short: as §2
Mustela putorius furo [11] = experiment: Toxicity in ferret assessed as induction of stereotypical behavior at 1 to 30 mg/kg, sc measured for 60 mins; format: organism-based; set-up: dose 1-30 mg/kg, route subcutaneous; conditions: in vivo, 1 h; in short: as §1
Rattus norvegicus [12] = experiment: Reduction of alcohol intake in alcohol-preferring rat at […], sc after 2 to 24 hrs; format: functional, organism-based; set-up: dose 0.33 mg/kg
Rattus norvegicus [13] = species on record: Rattus norvegicus; experiment: Selectivity ratio of Ki for rat alpha3beta4 nACHR to rat alpha4beta2 nACHR
[14] = target: T1, Neuronal acetylcholine receptor; alpha3/beta4; experiment: Desensitization of rat alpha3beta4 nACHR expressed in HEK293 cells assessed as inhibition of 86Rb+ efflux preincubated for 10 mins measured after 2 hrs by liquid scintillation counting analysis; format: cell-based
[15] = target: Neuronal acetylcholine receptor; alpha4/beta2 (Rattus norvegicus) (UniProt P09483+P12390); experiment: Ratio of (-)-nicotine Ki to compound Ki for rat alpha4beta2 nACHR; format: protein-complex assay
Mustela putorius furo [16] = experiment: Toxicity in ferret assessed as backward walking episodes at 0.5 mg/kg, sc measured 2.20 mins post injection; format: organism-based; set-up: dose 0.5 mg/kg, route subcutaneous; conditions: in vivo, 132 s
In short: (§3)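 Male ferrets (0.9−1.5 kg), food withheld overnight, water ad libitum. Drug in 0.9% saline, given subcutaneously in the subscapular region after a 30 min acclimation in an individual polycarbonate enclosure. Emesis and nausea-linked behaviours (retching, oral stereotypy, backward walking, locomotion) were scored by 60 min observation with video recording. Affected animals were then given granisetron plus dexamethasone 1 mg/kg i.p.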

Mustela putorius furo [17] = experiment: Toxicity in ferret assessed as increase in breathing at 0.5 mg/kg, sc measured for 60 mins; format: organism-based; set-up: dose 0.5 mg/kg, route subcutaneous; conditions: in vivo, 1 h; in short: as §3
Mustela putorius furo [18] = experiment: Toxicity in ferret assessed as cessation of movement at 0.5 mg/kg, sc measured for 60 mins; format: organism-based; set-up: dose 0.5 mg/kg, route subcutaneous; conditions: in vivo, 1 h; in short: as §3
Mustela putorius furo [19] = experiment: Toxicity in ferret assessed as induction of licking behavior at 0.5 mg/kg, sc measured 2.20 mins post injection; format: organism-based; set-up: dose 0.5 mg/kg, route subcutaneous; conditions: in vivo, 132 s; in short: as §3
Mustela putorius furo [20] = experiment: Toxicity in ferret assessed as induction of retching at 0.5 mg/kg, sc measured for 60 mins; format: organism-based; set-up: dose 0.5 mg/kg, route subcutaneous; conditions: in vivo, 1 h; in short: as §3
Mustela putorius furo [21] = experiment: Toxicity in ferret assessed as reduction in locomotor behavior at 0.5 mg/kg, sc measured 1.05 mins to 1 hr post injection; format: organism-based; set-up: dose 0.5 mg/kg, route subcutaneous; conditions: in vivo; in short: as §3
Mustela putorius furo [22] = experiment: Toxicity in ferret assessed as induction of emetic episodes at 0.5 mg/kg, sc measured for 60 mins; format: organism-based; set-up: dose 0.5 mg/kg, route subcutaneous; conditions: in vivo, 1 h; in short: as §3
[23] = target: Neuronal acetylcholine receptor; alpha3/beta4 (Rattus norvegicus) (UniProt P04757+P12392); experiment: Agonist activity at rat alpha3beta4 nACHR expressed in HEK293 cells assessed as stimulation of 86Rb+ efflux after 2 hrs by liquid scintillation counting analysis relative to nicotine; format: cell-based
[24] = target: T2, Neuronal acetylcholine receptor; alpha4/beta2; experiment: Desensitization of human alpha4beta2 nACHR expressed in HEK293 cells assessed as inhibition of 86Rb+ efflux preincubated for 10 mins measured after 2 hrs by liquid scintillation counting analysis; format: cell-based

SMILES	EC50 ([3]; hek293)	EC50 ([4]; hek293)	Ratio Ki (Rattus norvegicus [7])	Emax [8]	Ratio Ki (Rattus norvegicus [13])	IC50 [14]	also measured
CCCCC#Cc1cnc(C(F)(F)F)c(OC[C@@H]2CCN2)c1							Ratio Ki (Rattus norvegicus [1]): > 100000; Ki [2]: > 100 µM
CCCCC#Cc1cnc(C)c(OC[C@@H]2CCCN2)c1	Not Active	Not Active					
CCCCC#Cc1cnc(C)c(OC[C@@H]2CCN2)c1	Not Active		7800	15%	19000	> 10 µM	Activity (Mustela putorius furo [5]): Non-toxic; Activity (Rattus norvegicus [6]): Dose-dependent effect; Activity (Rattus norvegicus [9]): Active; Activity (Rattus norvegicus [10]): Active; Activity (Mustela putorius furo [11]): Non-toxic; Activity (Rattus norvegicus [12]): inactive
Cc1ncc(C#CCCCCCl)cc1OC[C@@H]1CCN1	Not Active	Not Active	13000		17000	> 10 µM	Ratio Ki (Rattus norvegicus [1]): 32
Cc1ncc(C#CC2CC2)cc1OC[C@@H]1CCN1	Not Active		16000	17%	16000	> 10 µM	
Cc1ncc(C#CCCCCF)cc1OC[C@@H]1CCN1	Not Active	Not Active				> 10 µM	
Cc1ncc(C#CCCCCO)cc1OC[C@@H]1CCN1	Not Active		40000	20%	70000	> 10 µM	EC50 ([4]; read-out: EC50): 0.45 µM; Ratio Ki [15]: 2
c1cnc2cc3c(cc2n1)[C@@H]1CNC[C@H]3C1 [VARENICLINE]							Activity (Mustela putorius furo [16]): Toxic; Activity (Mustela putorius furo [17]): Toxic; Activity (Mustela putorius furo [18]): Toxic; EC50 ([3]; read-out: EC50): 21 µM; Activity (Mustela putorius furo [19]): Toxic; Activity (Mustela putorius furo [20]): Toxic; Activity (Mustela putorius furo [21]): Toxic; Activity (Mustela putorius furo [22]): Non-toxic
OCCCCC#Cc1cncc(OC[C@@H]2CCN2)c1			11000		31000		Emax [23]: 12%; EC50 ([3]; read-out: EC50): 30 µM; IC50 [24]: 0.011 µM

— ChEMBL document CHEMBL2321838, “Chemistry and pharmacological studies of 3-alkoxy-2,5-disubstituted-pyridinyl compounds as novel selective α4β2 nicotinic acetylcholine receptor ligands that reduce alcohol intake in rats” (J Med Chem, 2013)
